Results as given in ChEMBL document CHEMBL3877325, “Novel salicylanilides from 4,5-dihalogenated salicylic acids: Synthesis, antimicrobial activity and cytotoxicity” (Bioorg Med Chem, 2017).
In brackets after ≈: the same amount, converted by molar mass.

Legend:
[1] = system: Mycobacterium tuberculosis; experiment: Antimycobacterial activity against Mycobacterium tuberculosis H37Rv My 331/88 after 14 days by micromethod; format: functional; conditions: H37Rv My 331/88, 336 h
In short: (§1)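 MIC micromethod in Šula's semisynthetic medium at 37 °C, read after 14 and 21 days. Compounds added as DMSO solutions at 500 down to 0.5 µM (twofold-type series: 500, 250, 125, 62.5, 32, 16, 8, 4, 2, 1, 0.5 µM). Isoniazid standard given in sterile water.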

[2] = system: Mycobacterium tuberculosis; experiment: Antimycobacterial activity against Mycobacterium tuberculosis H37Rv My 331/88 after 21 days by micromethod; format: functional; conditions: H37Rv My 331/88, 504 h; in short: as §1
Mycobacterium avium [3] = experiment: Antimycobacterial activity against Mycobacterium avium My 330/80 after 14 days by micromethod; format: functional; conditions: My 330/80, 336 h
In short: (§2)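 M. avium My 330/80 (collection strain) inoculated at 10^-5 dilution into Šula's semisynthetic medium. Compounds added from DMSO solutions at 500, 250, 125, 62.5, 32, 16, 8, 4, 2, 1 and 0.5 µM. MIC determined by micromethod at 37 °C, read after 14 and 21 days.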

Mycobacterium avium [4] = experiment: Antimycobacterial activity against Mycobacterium avium My 330/80 after 21 days by micromethod; format: functional; conditions: My 330/80, 504 h; in short: as §2
Mycobacterium kansasii [5] = experiment: Antimycobacterial activity against Mycobacterium kansasii isolate 235/80 after 7 days by micromethod; format: functional; conditions: isolate 235/80, 168 h
In short: (§3)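 MIC in Šula's semisynthetic medium at 37 °C, read after 7, 14 and 21 days. Inoculum is strain dilution 10^-4; 235/80 is a collection strain and 6509/96 a clinical isolate. Compounds are added as DMSO solutions at 500, 250, 125, 62.5, 32, 16, 8, 4, 2, 1 and 0.5 µM. INH (in sterile water) and PAS are the reference drugs.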

Mycobacterium kansasii [6] = experiment: Antimycobacterial activity against Mycobacterium kansasii isolate 235/80 after 14 days by micromethod; format: functional; conditions: isolate 235/80, 336 h; in short: as §3
Mycobacterium kansasii [7] = experiment: Antimycobacterial activity against Mycobacterium kansasii isolate 235/80 after 21 days by micromethod; format: functional; conditions: isolate 235/80, 504 h; in short: as §3
Mycobacterium kansasii [8] = experiment: Antimycobacterial activity against Mycobacterium kansasii isolate 6509/96 after 7 days by micromethod; format: functional; conditions: isolate 6509/96, 168 h; in short: as §3
Mycobacterium kansasii [9] = experiment: Antimycobacterial activity against Mycobacterium kansasii isolate 6509/96 after 14 days by micromethod; format: functional; conditions: isolate 6509/96, 336 h; in short: as §3
Mycobacterium kansasii [10] = experiment: Antimycobacterial activity against Mycobacterium kansasii isolate 6509/96 after 21 days by micromethod; format: functional; conditions: isolate 6509/96, 504 h; in short: as §3
[11] = Cytotoxicity against human HepG2 cells assessed as reduction in cell viability after 24 hrs by MTS assay; format: toxicity, cell-based
In short: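 HepG2 cells (passages 33-37) are grown in MEM with 10% FBS, L-glutamine and non-essential amino acids. They are seeded at 1 × 10^4 cells/well and treated next day with 0.1-100 µM in triplicate for 24 h at 37 °C, 5% CO2. MTS reagent is added for 2 h and A490 read.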

[12] = Selectivity index, ratio of IC50 for human HepG2 cells to MIC for Mycobacterium tuberculosis H37Rv after 21 days; format: toxicity, cell-based; conditions: HepG2 cells versus Mycobacterium tuberculosis H37Rv, read-out: Selectivity Index
In short: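 HepG2 cells (passages 33-37) seeded at 1 × 10^4 per well and treated next day with 0.1–100 µM in triplicate. After 24 h at 37 °C, 5% CO2, MTS reagent added for 2 h and absorbance read at 490 nm. IC50 taken from viability relative to untreated control, then divided by the 21-day H37Rv MIC.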

Compound: O=C(Nc1ccc(Br)cc1)c1cc(Cl)c(Cl)cc1O
- MIC [1]: 2 µM (≈ 0.722 µg/mL)
- MIC [2]: 4 µM (≈ 1.44 µg/mL)
- MIC (Mycobacterium avium [3]): 32 µM (≈ 11.6 µg/mL)
- MIC (Mycobacterium avium [4]): 32 µM (≈ 11.6 µg/mL)
- MIC (Mycobacterium kansasii [5]): 8 µM (≈ 2.89 µg/mL)
- MIC (Mycobacterium kansasii [6]): 8 µM (≈ 2.89 µg/mL)
- MIC (Mycobacterium kansasii [7]): 8 µM (≈ 2.89 µg/mL)
- MIC (Mycobacterium kansasii [8]): 8 µM (≈ 2.89 µg/mL)
- MIC (Mycobacterium kansasii [9]): 8 µM (≈ 2.89 µg/mL)
- MIC (Mycobacterium kansasii [10]): 8 µM (≈ 2.89 µg/mL)
- IC50 at 24 h [11]: 21.4 µM
- selectivity ratio at 504 h [12]: 5.35

Compound: O=C(Nc1cc(C(F)(F)F)cc(C(F)(F)F)c1)c1cc(Br)c(Cl)cc1O
- MIC [1]: 2 µM (≈ 0.925 µg/mL)
- MIC [2]: 4 µM (≈ 1.85 µg/mL)
- MIC (Mycobacterium avium [3]): 16 µM (≈ 7.4 µg/mL)
- MIC (Mycobacterium avium [4]): 32 µM (≈ 14.8 µg/mL)
- MIC (Mycobacterium kansasii [5]): 8 µM (≈ 3.7 µg/mL)
- MIC (Mycobacterium kansasii [6]): 8 µM (≈ 3.7 µg/mL)
- MIC (Mycobacterium kansasii [7]): 8 µM (≈ 3.7 µg/mL)
- MIC (Mycobacterium kansasii [8]): 8 µM (≈ 3.7 µg/mL)
- MIC (Mycobacterium kansasii [9]): 8 µM (≈ 3.7 µg/mL)
- MIC (Mycobacterium kansasii [10]): 8 µM (≈ 3.7 µg/mL)
- IC50 at 24 h [11]: 5.07 µM
- selectivity ratio at 504 h [12]: 1.27

Compound: O=C(Nc1ccc(Cl)c(Cl)c1)c1cc(Br)c(Cl)cc1O
- MIC [1]: 2 µM (≈ 0.791 µg/mL)
- MIC [2]: 4 µM (≈ 1.58 µg/mL)
- MIC (Mycobacterium avium [3]): 125 µM (≈ 49.4 µg/mL)
- MIC (Mycobacterium avium [4]): 125 µM (≈ 49.4 µg/mL)
- MIC (Mycobacterium kansasii [5]): 8 µM (≈ 3.16 µg/mL)
- MIC (Mycobacterium kansasii [6]): 8 µM (≈ 3.16 µg/mL)
- MIC (Mycobacterium kansasii [7]): 8 µM (≈ 3.16 µg/mL)
- MIC (Mycobacterium kansasii [8]): 8 µM (≈ 3.16 µg/mL)
- MIC (Mycobacterium kansasii [9]): 8 µM (≈ 3.16 µg/mL)
- MIC (Mycobacterium kansasii [10]): 8 µM (≈ 3.16 µg/mL)
- IC50 at 24 h [11]: 7.65 µM
- selectivity ratio at 504 h [12]: 1.91

Compound: O=C(Nc1ccc(C(F)(F)F)cc1)c1cc(Br)c(Cl)cc1O
- MIC [1]: 1 µM (≈ 0.395 µg/mL)
- MIC [2]: 2 µM (≈ 0.789 µg/mL)
- MIC (Mycobacterium avium [3]): 32 µM (≈ 12.6 µg/mL)
- MIC (Mycobacterium avium [4]): 62.5 µM (≈ 24.7 µg/mL)
- MIC (Mycobacterium kansasii [5]): 4 µM (≈ 1.58 µg/mL)
- MIC (Mycobacterium kansasii [6]): 4 µM (≈ 1.58 µg/mL)
- MIC (Mycobacterium kansasii [7]): 4 µM (≈ 1.58 µg/mL)
- MIC (Mycobacterium kansasii [8]): 4 µM (≈ 1.58 µg/mL)
- MIC (Mycobacterium kansasii [9]): 4 µM (≈ 1.58 µg/mL)
- MIC (Mycobacterium kansasii [10]): 4 µM (≈ 1.58 µg/mL)
- IC50 at 24 h [11]: 11 µM
- selectivity ratio at 504 h [12]: 5.52

Compound: O=C(Nc1ccc(Br)cc1)c1cc(Br)c(Cl)cc1O
- MIC [1]: 2 µM (≈ 0.811 µg/mL)
- MIC [2]: 4 µM (≈ 1.62 µg/mL)
- MIC (Mycobacterium avium [3]): 32 µM (≈ 13 µg/mL)
- MIC (Mycobacterium avium [4]): 32 µM (≈ 13 µg/mL)
- MIC (Mycobacterium kansasii [5]): 4 µM (≈ 1.62 µg/mL)
- MIC (Mycobacterium kansasii [6]): 8 µM (≈ 3.24 µg/mL)
- MIC (Mycobacterium kansasii [7]): 8 µM (≈ 3.24 µg/mL)
- MIC (Mycobacterium kansasii [8]): 8 µM (≈ 3.24 µg/mL)
- MIC (Mycobacterium kansasii [9]): 8 µM (≈ 3.24 µg/mL)
- MIC (Mycobacterium kansasii [10]): 8 µM (≈ 3.24 µg/mL)
- IC50 at 24 h [11]: 10.8 µM
- selectivity ratio at 504 h [12]: 2.71

Compound: O=C(Nc1ccc(Cl)c(Cl)c1)c1cc(Cl)c(Cl)cc1O
- MIC [1]: 2 µM (≈ 0.702 µg/mL)
- MIC [2]: 2 µM (≈ 0.702 µg/mL)
- MIC (Mycobacterium avium [3]): 62.5 µM (≈ 21.9 µg/mL)
- MIC (Mycobacterium avium [4]): 62.5 µM (≈ 21.9 µg/mL)
- MIC (Mycobacterium kansasii [5]): 4 µM (≈ 1.4 µg/mL)
- MIC (Mycobacterium kansasii [6]): 8 µM (≈ 2.81 µg/mL)
- MIC (Mycobacterium kansasii [7]): 8 µM (≈ 2.81 µg/mL)
- MIC (Mycobacterium kansasii [8]): 8 µM (≈ 2.81 µg/mL)
- MIC (Mycobacterium kansasii [9]): 8 µM (≈ 2.81 µg/mL)
- MIC (Mycobacterium kansasii [10]): 8 µM (≈ 2.81 µg/mL)
- IC50 at 24 h [11]: 12.4 µM
- selectivity ratio at 504 h [12]: 6.21

Compound: O=C(Nc1ccc(C(F)(F)F)cc1)c1cc(Cl)c(Cl)cc1O
- MIC [1]: 2 µM (≈ 0.7 µg/mL)
- MIC [2]: 2 µM (≈ 0.7 µg/mL)
- MIC (Mycobacterium avium [3]): 62.5 µM (≈ 21.9 µg/mL)
- MIC (Mycobacterium avium [4]): 62.5 µM (≈ 21.9 µg/mL)
- MIC (Mycobacterium kansasii [5]): 4 µM (≈ 1.4 µg/mL)
- MIC (Mycobacterium kansasii [6]): 8 µM (≈ 2.8 µg/mL)
- MIC (Mycobacterium kansasii [7]): 8 µM (≈ 2.8 µg/mL)
- MIC (Mycobacterium kansasii [8]): 4 µM (≈ 1.4 µg/mL)
- MIC (Mycobacterium kansasii [9]): 8 µM (≈ 2.8 µg/mL)
- MIC (Mycobacterium kansasii [10]): 8 µM (≈ 2.8 µg/mL)
- IC50 at 24 h [11]: 9.87 µM
- selectivity ratio at 504 h [12]: 4.94

Compound: O=C(Nc1cc(C(F)(F)F)cc(C(F)(F)F)c1)c1cc(Cl)c(Cl)cc1O
- MIC [1]: 2 µM (≈ 0.836 µg/mL)
- MIC [2]: 2 µM (≈ 0.836 µg/mL)
- MIC (Mycobacterium avium [3]): 32 µM (≈ 13.4 µg/mL)
- MIC (Mycobacterium avium [4]): 32 µM (≈ 13.4 µg/mL)
- MIC (Mycobacterium kansasii [5]): 8 µM (≈ 3.34 µg/mL)
- MIC (Mycobacterium kansasii [6]): 8 µM (≈ 3.34 µg/mL)
- MIC (Mycobacterium kansasii [7]): 16 µM (≈ 6.69 µg/mL)
- MIC (Mycobacterium kansasii [8]): 8 µM (≈ 3.34 µg/mL)
- MIC (Mycobacterium kansasii [9]): 16 µM (≈ 6.69 µg/mL)
- MIC (Mycobacterium kansasii [10]): 16 µM (≈ 6.69 µg/mL)
- IC50 at 24 h [11]: 4.86 µM
- selectivity ratio at 504 h [12]: 2.43

Compound: O=C(Nc1ccc(Br)cc1)c1cc(Br)ccc1O [DIBROMSALAN]
- MIC [1]: 4 µM (≈ 1.48 µg/mL)
- MIC [2]: 4 µM (≈ 1.48 µg/mL)
- MIC (Mycobacterium avium [3]): 16 µM (≈ 5.94 µg/mL)
- MIC (Mycobacterium avium [4]): 16 µM (≈ 5.94 µg/mL)
- MIC (Mycobacterium kansasii [5]): 4 µM (≈ 1.48 µg/mL)
- MIC (Mycobacterium kansasii [6]): 8 µM (≈ 2.97 µg/mL)
- MIC (Mycobacterium kansasii [7]): 8 µM (≈ 2.97 µg/mL)
- MIC (Mycobacterium kansasii [8]): 8 µM (≈ 2.97 µg/mL)
- MIC (Mycobacterium kansasii [9]): 8 µM (≈ 2.97 µg/mL)
- MIC (Mycobacterium kansasii [10]): 8 µM (≈ 2.97 µg/mL)
- IC50 at 24 h [11]: 23.6 µM
- selectivity ratio at 504 h [12]: 5.9

Compound: O=C(Nc1cc(C(F)(F)F)cc(C(F)(F)F)c1)c1cc(Cl)ccc1O [IMD-0354]
- MIC [1]: 4 µM (≈ 1.53 µg/mL)
- MIC [2]: 8 µM (≈ 3.07 µg/mL)
- MIC (Mycobacterium avium [3]): 32 µM (≈ 12.3 µg/mL)
- MIC (Mycobacterium avium [4]): 32 µM (≈ 12.3 µg/mL)
- MIC (Mycobacterium kansasii [5]): 8 µM (≈ 3.07 µg/mL)
- MIC (Mycobacterium kansasii [6]): 16 µM (≈ 6.14 µg/mL)
- MIC (Mycobacterium kansasii [7]): 16 µM (≈ 6.14 µg/mL)
- MIC (Mycobacterium kansasii [8]): 8 µM (≈ 3.07 µg/mL)
- MIC (Mycobacterium kansasii [9]): 16 µM (≈ 6.14 µg/mL)
- MIC (Mycobacterium kansasii [10]): 16 µM (≈ 6.14 µg/mL)
- IC50 at 24 h [11]: 10.2 µM
- selectivity ratio at 504 h [12]: 1.27
